Measured values as given in publication PMC3537910 (European journal of nuclear medicine and molecular imaging, 2012).
Several values for one entry are separate records, joined by “and”; a condition that tells them apart may be missing. Identical values can stand only once.

Legend:
mGluR1 [1] = target: T1, mGluR1 (Rattus norvegicus, UniProt P23385); experiment: pharmacological validation: blocking of LY2428703 tracer specific binding; type: in vivo; details: i.v. administration, LY2428703 as non-labeled tracer
mGluR1 [2] = target: T2, mGluR1 (Homo sapiens, UniProt Q13255); type: cell-based; details: from IC50 8.9 and 118 nM
Summary of the method: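 Calcium mobilization was measured in cells expressing individual human mGlu receptors (1, 2, 3, 4, 5, 7, 8). Agonism: % stimulation by test compound alone relative to maximal glutamate response. Antagonism: % inhibition of the EC90 glutamate response. Potentiation: % increase of an EC10 glutamate response relative to the ECmax response.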

mGluR1 [3] = target: T2, mGluR1; experiment: competition binding assay with 3H-LSN456066, human; details: humans
[4] = metabolic stability in liver microsomes, mouse; type: in vitro ADME; details: mouse hepatic microsomes, 30 minutes, n = 3
[5] = metabolic stability in liver microsomes, rat; type: in vitro ADME; details: rat hepatic microsomes, 30 minutes, n = 2
[6] = metabolic stability in liver microsomes, dog; type: in vitro ADME; details: dog hepatic microsomes, 30 minutes, n = 3
[7] = metabolic stability in liver microsomes, monkey; type: in vitro ADME; details: monkey hepatic microsomes, 30 minutes, n = 2
human P-gp = human P-gp (Homo sapiens, UniProt P08183); experiment: P-gp substrate identification in MDCK cells transfected with wild-type MDR1; type: in vitro ADME
[8] = LC-MS/MS rat brain kinetic analysis with non-labeled tracer; type: in vivo; details: 10 μg/kg dose, 15 minutes
mGluR1 [9] = target: T1, mGluR1; experiment: mGluR1 occupancy experiment, non-labeled JNJ16259685 as tracer; type: in vivo; details: oral administration
[10] = mouse, in vivo
[11] = calibrated Mouse Brain Uptake Assay; details: cMBUA
mGluR5 = mGluR5 (Rattus norvegicus, UniProt P31424); experiment: PET imaging, cross-reactivity with mGluR5 receptors; type: in vivo
[12] = LogD7.4 measurement in octanol; type: physicochemical; details: n = 6
mGluR1 [13] = target: T1, mGluR1; experiment: PET imaging, specific binding in rat brain; type: in vivo; details: baseline vs blocked scans
[14] = one hour at 37 °C
ABCB1 (P-gp) = details: wild type vs knock-out mice, PET
ABCG2 (BCRP) = ABCG2 (BCRP) (Mus musculus, UniProt Q7TMS5); details: wild type vs knock-out mice, PET
[15] = reference compound; cited from earlier work
[16] = MDCK monolayers overexpressing human P-gp
[17] = rat brain, 30 minutes after injection
[18] = rat cerebellum, 30 minutes after injection
[19] = rat, 30 minutes after injection
[20] = tissue without blood, mean of two measurements

human P-gp, sequence (P08183 whole entry): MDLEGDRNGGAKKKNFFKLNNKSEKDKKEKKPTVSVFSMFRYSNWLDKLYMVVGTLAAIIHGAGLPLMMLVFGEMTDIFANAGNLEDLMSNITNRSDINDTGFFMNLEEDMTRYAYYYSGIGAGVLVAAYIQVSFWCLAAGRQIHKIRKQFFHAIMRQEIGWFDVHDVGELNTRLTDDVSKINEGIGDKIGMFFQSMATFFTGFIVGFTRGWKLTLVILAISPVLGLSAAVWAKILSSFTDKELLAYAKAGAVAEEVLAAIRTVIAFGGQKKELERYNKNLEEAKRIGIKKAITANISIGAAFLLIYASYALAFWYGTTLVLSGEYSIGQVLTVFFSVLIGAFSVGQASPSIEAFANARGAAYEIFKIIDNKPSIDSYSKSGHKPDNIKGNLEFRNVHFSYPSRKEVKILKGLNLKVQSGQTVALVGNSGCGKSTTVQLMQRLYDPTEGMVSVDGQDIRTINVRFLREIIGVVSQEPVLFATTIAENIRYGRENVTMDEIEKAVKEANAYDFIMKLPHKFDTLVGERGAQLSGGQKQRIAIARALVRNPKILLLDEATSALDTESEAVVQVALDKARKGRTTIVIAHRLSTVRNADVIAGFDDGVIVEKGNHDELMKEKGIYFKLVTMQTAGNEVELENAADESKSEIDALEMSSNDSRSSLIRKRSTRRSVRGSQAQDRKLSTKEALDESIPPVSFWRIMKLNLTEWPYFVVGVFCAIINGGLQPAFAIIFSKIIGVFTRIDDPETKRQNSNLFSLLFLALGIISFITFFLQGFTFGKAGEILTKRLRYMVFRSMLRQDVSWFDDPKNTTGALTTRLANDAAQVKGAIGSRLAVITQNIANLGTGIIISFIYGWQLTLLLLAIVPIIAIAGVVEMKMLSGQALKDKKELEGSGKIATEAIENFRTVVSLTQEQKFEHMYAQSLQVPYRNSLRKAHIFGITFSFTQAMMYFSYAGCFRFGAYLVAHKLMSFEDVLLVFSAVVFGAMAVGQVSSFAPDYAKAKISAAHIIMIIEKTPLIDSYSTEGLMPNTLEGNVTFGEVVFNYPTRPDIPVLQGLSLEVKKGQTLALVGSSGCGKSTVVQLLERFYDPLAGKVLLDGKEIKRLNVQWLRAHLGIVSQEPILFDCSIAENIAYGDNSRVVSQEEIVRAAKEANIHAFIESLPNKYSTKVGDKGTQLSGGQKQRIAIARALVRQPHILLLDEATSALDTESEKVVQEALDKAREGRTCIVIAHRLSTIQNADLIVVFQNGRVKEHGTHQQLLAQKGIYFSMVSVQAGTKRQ
T1 sequence (P23385 19-1199): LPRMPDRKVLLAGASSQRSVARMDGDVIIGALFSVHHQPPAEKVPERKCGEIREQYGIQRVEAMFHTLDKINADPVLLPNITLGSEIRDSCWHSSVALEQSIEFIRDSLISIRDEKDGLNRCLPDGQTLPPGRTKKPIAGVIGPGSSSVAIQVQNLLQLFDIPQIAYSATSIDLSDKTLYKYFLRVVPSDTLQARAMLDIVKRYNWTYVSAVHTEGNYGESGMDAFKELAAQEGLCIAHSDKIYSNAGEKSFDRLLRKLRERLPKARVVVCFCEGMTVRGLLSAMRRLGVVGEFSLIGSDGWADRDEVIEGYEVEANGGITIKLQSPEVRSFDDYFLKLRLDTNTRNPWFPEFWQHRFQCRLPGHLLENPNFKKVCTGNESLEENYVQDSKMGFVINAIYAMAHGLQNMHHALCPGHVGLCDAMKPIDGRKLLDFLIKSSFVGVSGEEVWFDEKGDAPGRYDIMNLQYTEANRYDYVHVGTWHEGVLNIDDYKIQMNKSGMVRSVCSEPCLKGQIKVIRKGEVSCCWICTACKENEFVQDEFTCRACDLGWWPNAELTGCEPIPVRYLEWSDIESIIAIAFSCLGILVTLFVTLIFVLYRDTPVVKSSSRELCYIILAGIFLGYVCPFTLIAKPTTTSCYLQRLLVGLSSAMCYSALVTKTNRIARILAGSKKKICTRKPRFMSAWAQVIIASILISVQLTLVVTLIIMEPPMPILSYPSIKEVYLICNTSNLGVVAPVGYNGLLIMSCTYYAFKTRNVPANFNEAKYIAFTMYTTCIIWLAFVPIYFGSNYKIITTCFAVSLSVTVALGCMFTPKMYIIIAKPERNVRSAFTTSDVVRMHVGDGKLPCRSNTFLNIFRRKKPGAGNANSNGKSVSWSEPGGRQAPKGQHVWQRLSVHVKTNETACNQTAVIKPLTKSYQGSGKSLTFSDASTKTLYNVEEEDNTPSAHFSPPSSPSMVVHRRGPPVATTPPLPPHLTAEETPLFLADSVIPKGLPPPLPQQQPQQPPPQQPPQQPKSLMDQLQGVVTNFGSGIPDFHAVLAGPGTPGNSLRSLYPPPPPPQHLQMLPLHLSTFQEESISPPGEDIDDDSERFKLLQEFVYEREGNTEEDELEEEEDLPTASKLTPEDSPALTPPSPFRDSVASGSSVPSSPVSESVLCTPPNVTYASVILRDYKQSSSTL
T2 sequence (Q13255 19-1194): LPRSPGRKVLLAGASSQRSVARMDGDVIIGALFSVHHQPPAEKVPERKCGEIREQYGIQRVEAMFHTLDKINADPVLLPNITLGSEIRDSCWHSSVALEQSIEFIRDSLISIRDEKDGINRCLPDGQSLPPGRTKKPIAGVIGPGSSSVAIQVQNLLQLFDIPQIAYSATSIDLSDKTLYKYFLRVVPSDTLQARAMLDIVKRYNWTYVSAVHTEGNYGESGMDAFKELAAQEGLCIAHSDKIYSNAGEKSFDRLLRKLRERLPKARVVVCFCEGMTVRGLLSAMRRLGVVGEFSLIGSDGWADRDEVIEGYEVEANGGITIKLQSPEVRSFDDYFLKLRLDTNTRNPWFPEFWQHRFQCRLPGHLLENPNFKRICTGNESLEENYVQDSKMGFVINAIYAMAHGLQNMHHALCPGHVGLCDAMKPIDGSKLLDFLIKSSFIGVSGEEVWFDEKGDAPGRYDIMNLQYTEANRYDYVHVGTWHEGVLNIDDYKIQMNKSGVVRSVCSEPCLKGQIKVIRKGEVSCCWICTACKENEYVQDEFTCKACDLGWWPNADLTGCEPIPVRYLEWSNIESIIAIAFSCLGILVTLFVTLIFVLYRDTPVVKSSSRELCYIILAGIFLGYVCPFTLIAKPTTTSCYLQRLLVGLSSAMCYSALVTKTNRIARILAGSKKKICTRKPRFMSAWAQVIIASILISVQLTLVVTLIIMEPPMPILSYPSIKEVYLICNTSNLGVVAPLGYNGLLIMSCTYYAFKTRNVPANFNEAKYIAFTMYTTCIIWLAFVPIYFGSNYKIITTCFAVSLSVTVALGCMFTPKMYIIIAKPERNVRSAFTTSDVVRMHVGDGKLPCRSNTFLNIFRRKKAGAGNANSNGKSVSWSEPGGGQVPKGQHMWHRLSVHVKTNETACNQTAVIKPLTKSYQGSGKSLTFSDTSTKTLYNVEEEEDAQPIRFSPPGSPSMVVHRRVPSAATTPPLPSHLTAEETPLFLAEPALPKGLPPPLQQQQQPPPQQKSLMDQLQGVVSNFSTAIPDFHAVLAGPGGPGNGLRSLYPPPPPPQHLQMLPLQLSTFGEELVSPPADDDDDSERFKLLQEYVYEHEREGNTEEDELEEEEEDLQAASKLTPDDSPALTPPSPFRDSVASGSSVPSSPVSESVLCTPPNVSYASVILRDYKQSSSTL
mGluR5, sequence (P31424 21-1203): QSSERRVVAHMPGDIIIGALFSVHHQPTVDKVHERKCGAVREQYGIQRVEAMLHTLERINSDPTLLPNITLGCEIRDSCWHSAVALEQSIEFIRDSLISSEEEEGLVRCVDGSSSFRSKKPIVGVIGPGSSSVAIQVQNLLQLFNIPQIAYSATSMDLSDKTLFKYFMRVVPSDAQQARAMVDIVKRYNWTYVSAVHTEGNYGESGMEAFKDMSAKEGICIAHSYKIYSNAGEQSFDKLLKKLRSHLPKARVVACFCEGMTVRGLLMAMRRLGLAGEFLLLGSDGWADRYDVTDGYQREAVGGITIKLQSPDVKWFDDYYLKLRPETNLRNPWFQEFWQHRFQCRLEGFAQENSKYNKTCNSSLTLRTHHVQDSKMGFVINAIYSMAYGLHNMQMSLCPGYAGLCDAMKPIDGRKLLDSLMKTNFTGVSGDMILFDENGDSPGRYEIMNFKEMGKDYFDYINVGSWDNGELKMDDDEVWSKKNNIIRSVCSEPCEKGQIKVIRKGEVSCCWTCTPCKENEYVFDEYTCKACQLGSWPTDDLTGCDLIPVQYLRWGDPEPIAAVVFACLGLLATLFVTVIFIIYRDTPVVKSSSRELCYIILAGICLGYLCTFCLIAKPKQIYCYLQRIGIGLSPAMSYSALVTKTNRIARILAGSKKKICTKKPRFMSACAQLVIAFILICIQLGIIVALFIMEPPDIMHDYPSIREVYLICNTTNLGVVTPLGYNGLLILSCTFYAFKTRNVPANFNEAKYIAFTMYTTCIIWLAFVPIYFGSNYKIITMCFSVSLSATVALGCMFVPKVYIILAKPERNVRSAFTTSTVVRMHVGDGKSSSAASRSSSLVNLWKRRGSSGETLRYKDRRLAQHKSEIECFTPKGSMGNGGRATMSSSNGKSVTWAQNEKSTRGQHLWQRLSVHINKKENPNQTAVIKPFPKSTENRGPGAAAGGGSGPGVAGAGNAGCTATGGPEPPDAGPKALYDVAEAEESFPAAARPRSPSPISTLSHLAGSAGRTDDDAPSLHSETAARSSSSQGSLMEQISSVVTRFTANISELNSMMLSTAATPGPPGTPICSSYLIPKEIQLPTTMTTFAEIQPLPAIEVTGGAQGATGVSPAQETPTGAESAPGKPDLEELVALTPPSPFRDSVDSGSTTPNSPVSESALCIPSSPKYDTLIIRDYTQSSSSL

## COC1CCC(C(=O)c2ccc3nc4c(cc3c2)CCCO4)CC1 (stereo not drawn) [JNJ16259685]
mGluR1 [1]
  in vivo mGluR1 ED50: 1.4 ± 0.1 mg/kg

## COc1ccc(-c2nsc(NC(=O)[C@@H]3C[C@H]3C)c2C)cc1 [LY2428703]
mGluR1 [2]
  affinity for mGluR1 relative to mGluR5: > 10 fold
mGluR1 [3]
  affinity of LY2428703 relative to LSN2606428: about 20 fold
[4]
  percent of compound metabolized: 79.5 ± 14.7%
[5]
  percent of compound metabolized: 91.1 ± 3.4%
[6]
  percent of compound metabolized: 65.0 ± 15.5%
[7]
  percent of compound metabolized: 90.1 ± 3.1%
Human P-gp; [16]
  B-A/A-B flux ratio: ~ 1.0
  P-gp substrate identification: not a P-gp substrate
Human P-gp; MDCK monolayers, n=8
  mass balance recovery: 108 ± 10%
  passive permeability coefficient: 62 ± 3 ×10⁻⁶ cm/s and 60 ×10⁻⁶ cm/s
[8]
  tracer level in rat cerebellum: 330 % SUV
mGluR1 [9]
  rat mGluR1 occupancy: dose-dependently occupied
[10]
  clearance from brain, percent loss in concentration from five to 60 minutes: > 95%
  clearance from plasma, percent loss in concentration from five to 60 minutes: > 95%
[11]
  dose distributed to brain as percent of cardiac output: 84%
[11]; mouse
  blood-brain barrier permeability coefficient: 19 ×10⁻⁶ cm/s
[11]; mouse, over the 10-fold range of doses
  percent of dose delivered to the brain: 1.2–1.6% and 1.6 ± 0.2%

## Cc1nc(C#Cc2cccnc2)cs1 [MTEP, 3-((2-Methyl-4-thiazolyl)ethynyl)pyridine, reference compound]
mGluR5; 5 mg/kg, rat, n=2
  effect of pretreatment on forebrain uptake of 11C-LY2428703: not affected

## Cc1c(-c2ccc(O[11CH3])cc2)nsc1NC(=O)[C@@H]1C[C@H]1C [^11C-LY2428703]
[12]
  LogD7.4: 4.02 ± 0.09
mGluR1 [13]
  PET signal in rat cerebellum: large specific and displaceable signal
mGluR5; rats pretreated with MTEP 5 mg/kg
  affinity for mGluR5s in vivo (PET): negligible affinity
[14]
  stability in rat whole blood and brain homogenates: no biotransformation products were detected
cerebellum/brain, cerebellum/plasma, brain/plasma
  regional concentration ratios of the radiometabolite: < 1.0
[17]
  parent radioligand, % of brain radioactivity: 82.7%
  radiometabolite, % of brain radioactivity: 17.2%
[18]
  parent radioligand, % of cerebellar radioactivity: 96.2% and > 96%
  radiometabolite, % of cerebellar radioactivity: ~ 3.5% and 3.7% and 3–4%
Rat plasma, 30 minutes after injection
  parent radioligand, % of plasma radioactivity: 75%
[19]
  %SUV concentration of parent in brain: 49 %SUV
  %SUV concentration of parent in cerebellum: 156 %SUV
  %SUV concentration of parent in plasma: 122 %SUV
  %SUV concentration of parent in urine: 2.7 %SUV
  %SUV concentration of the major radiometabolite in brain: 10.2 %SUV
  %SUV concentration of the major radiometabolite in cerebellum: 6.1 %SUV
  %SUV concentration of the major radiometabolite in plasma: 38.5 %SUV
  %SUV concentration of the major radiometabolite in urine: 161 %SUV
  parent concentration ratio brain/plasma: < 1.0
  parent concentration ratio cerebellum/brain: 3.2 and 3.2–3.5
  parent concentration ratio cerebellum/plasma: 1.3
[20]
  parent radioligand in brain: 48 %SUV
  parent radioligand in cerebellum: 169 %SUV
  parent radioligand, % of brain activity: 82.5%
  parent radioligand, % of cerebellar activity: 95.8%
  radiometabolite in brain: 9.5 %SUV
  radiometabolite in cerebellum: 5.6 %SUV
  radiometabolite, % of brain activity: 16.5%
  radiometabolite, % of cerebellar activity: 3.3%
ABCB1 (P-gp)
  substrate for ABCB1 transporter at the blood-brain barrier: not a substrate
ABCG2 (BCRP)
  substrate for ABCG2 transporter at the blood-brain barrier: not a substrate

## [3H]O[3H] [tritiated water]
[15]
  brain levels, percent of the dose: 1.9 ± 0.2%
